Like-named read-outs stand apart in the source and are kept apart here.
What was measured:
[1] = tested on: Panc-1, MDA-MB-231, MCF-7 and HCT116 cells; assay type: cell-based; details: 48 h, read-out: IC50s against all the cell lines tested (Panc-1, MDA-MB-231, MCF-7, HCT116)
[2] = tested on: CHL-1 (BRAF wild-type) melanoma cells; test: MTT cell viability assay, CHL-1 melanoma cells; assay type: cell-based; details: Homo sapiens, CHL-1, 72 h, read-out: Melanoma cells IC50 (μM) CHL-1
[3] = tested on: UACC 903 (BRAF-mutant) melanoma cells; test: MTT cell viability assay, UACC 903 melanoma cells; assay type: cell-based; details: Homo sapiens, UACC-903, 72 h, read-out: Melanoma cells IC50 (μM) UACC 903
[4] = tested on: CHL-1 and UACC 903 melanoma cells; test: MTT cell viability assay, values stated jointly for CHL-1 and UACC 903; assay type: cell-based; details: Homo sapiens, read-out: IC50, CHL-1 and UACC 903 stated jointly in text
Procedure, shortened: (§1)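 Cells kept in DMEM with 10% FBS and penicillin/streptomycin at 37 °C. Seeded at 3,000 cells/well and treated in triplicate with a test compound series (0.5–25 μM for 48 h; 72 h exposure also run for CHL-1/UACC 903). MTT (5 mg/mL stock in PBS) added for 3 h at 37 °C, formazan dissolved in DMSO, absorbance read at 570 nm with 630 nm background subtracted. IC50 from non-linear curve fits.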

UACC903 cells = test: Annexin V and Caspase 3/7 activity assays; assay type: cell-based, human; details: UACC903, 24 h; for cells positive for Annexin V, Caspase 3/7 activity and 7-AAD: concentration not stated at place (25 and 50 μM tested)
Procedure, shortened: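 UACC903 cells exposed to test compound at 25 and 50 μM for 24 h. Floating and adherent cells analysed on a Muse cell analyzer using two kits. The Annexin V/7-AAD kit sorts cells into live, early apoptotic (Annexin V+/7-AAD−), late apoptotic (double positive) and necrotic (7-AAD only) quadrants. The caspase-3/7 kit uses NucView, a DEVD-linked DNA dye released by active caspase 3/7, plus 7-AAD as dead-cell marker.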

[5] = tested on: PARP, Bcl-2, Bcl-xL, Survivin in CHL-1 and UACC903 melanoma cells; test: Western blot of survival and apoptosis proteins; assay type: cell-based, human; details: CHL-1 and UACC903, 24 h
Procedure, shortened: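 CHL-1 and UACC903 cells (2 × 10^6) treated with test compound at set concentrations for 24 h. Whole-cell lysates resolved by SDS-PAGE and transferred to PVDF. Blots probed for PARP, […], survivin and Bcl-xL, with β-actin as loading control, and detected by enhanced chemiluminescence.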

UACC903 melanoma cells = test: Live/Dead assay, UACC903 cells; assay type: cell-based, human
Procedure, shortened: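 2 × 10^5 cells incubated with test compound (25 and 50 μM) for 24 h at 37 °C. Cells then stained with 5 μM ethidium homodimer plus 5 μM calcein-AM for 30 min at 37 °C. Imaged by fluorescence microscopy: green esterase-retained calcein marks live cells, red marks membrane-damaged dead cells. Percentage of dead cells quantified from images.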

[6] = tested on: MCF10A, the human breast epithelial cell line; test: MTT cell viability assay, normal MCF10A cells; assay type: cell-based; details: 25 μM, 48 h
[7] = tested on: cancer cell lines (UACC903, MCF-7 and MDA-MB-231); test: MTT cell viability at 25 μM, values stated jointly for cancer cell lines; assay type: cell-based; details: 48 h, read-out: cell viability of cancer cell lines
[8] = tested on: 1205Lu and A375M cell lines; test: MTT cell viability assay, values stated jointly for 1205Lu and A375M; assay type: cell-based; details: Homo sapiens, 48 h, read-out: IC50, 1205Lu and A375M stated jointly in text
Procedure, shortened: as §1

In the case of `O=C1NC(=S)NC(=O)C1=C/C=C/c1cccc2ccccc12` [Compound 2d, 5-(3-Naphthalen-1-yl-allylidene)-2-thioxo-dihydro-pyrimidine-4,6-dione], the IC50 [1] is reported as 3.6 to 7.9 µM.
For `CCCS(=O)(=O)Nc1ccc(F)c(C(=O)c2c[nH]c3ncc(-c4ccc(Cl)cc4)cc23)c1F` [PLX-4032, vemurafenib], the IC50 [2] was 13.7 ± 1.7 µM and the IC50 [3] was 3.6 ± 1.1 µM.
For `O=C1NC(=S)N(c2ccccc2)C(=O)/C1=C/C=C/c1cccs1` [Compound 8b, 1-Phenyl-5-(3-thiophen-2-yl-allylidene)-2-thioxo-dihydro-pyrimidine-4,6-dione], the IC50 ([4]; 48 h) was 6.5 to 8.1 µM, the IC50 ([4]; 72 h) was 3.8 to 4 µM and the “necrotic death (cells only positive for 7-AAD)” value (UACC903 cells) was “not detected”. For the same compound, the “cells positive for Annexin V, Caspase 3/7 activity and 7-AAD” value (UACC903 cells) was “More than 70%”, the “PARP cleavage (Western blot)” value [5] was “induced PARP cleavage” and the “levels of anti-apoptotic proteins Bcl-2, Bcl-xL and Survivin (Western blot)” value [5] was “reduced the levels of anti-apoptotic proteins Bcl-2, Bcl-xL and Survivin in a dose-dependent manner”. The “cell death in Live/Dead assay, UACC903” value (UACC903 melanoma cells; 25 μM, 24 h) was 25%, the “potency towards melanoma cells (UACC903) as compared to normal MCF10A cells” value [6] was “three-fold more potent” and the viability at 25 µM [7] was 20 to 30%. The IC50 [8] was 10.6 to 14.8 µM.
For `O=C1NC(=S)NC(=O)C1=C/C=C/c1cccs1` [Compound 2b, 5-(3-Thiophen-2-yl-allylidene)-2-thioxo-dihydro-pyrimidine-4,6-dione], the IC50 ([4]; 48 h) was 6.5 to 8.1 µM, the IC50 ([4]; 72 h) was 3.8 to 4 µM and the “necrotic death (cells only positive for 7-AAD)” value (UACC903 cells) was “not detected”. The “cells positive for Annexin V, Caspase 3/7 activity and 7-AAD” value (UACC903 cells) was “More than 70%”, the “PARP cleavage (Western blot)” value [5] was “induced PARP cleavage” and the “levels of anti-apoptotic proteins Bcl-2, Bcl-xL and Survivin (Western blot)” value [5] was “reduced the levels of anti-apoptotic proteins Bcl-2, Bcl-xL and Survivin in a dose-dependent manner”. For the same compound, the “cell death in Live/Dead assay, human melanoma cells” value (UACC903 melanoma cells; 25 μM concentration, cell line not specified at place) was 65–70%, the “potency towards melanoma cells (UACC903) as compared to normal MCF10A cells” value [6] was “three-fold more potent” and the viability at 25 µM [7] was 20 to 30%. It also gave an IC50 [8] of 10.6 to 14.8 µM.

Reference: article PMC5736457 (European journal of medicinal chemistry, 2017)
